The species named for assay [1] is Rattus norvegicus. Nature of the assay: LPO-lowering activity was estimated by the IC50 value of compound in rat liver microsomal lipid peroxidation. The class given is functional. An outline of the steps:
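Rat liver microsomes were reacted with compound plus cysteine (500 μM) and ferrous sulfate (5 μM), following the ferrous sulfate/cysteine method. Lipid peroxide was measured by the thiobarbituric acid method. IC50 (μg/mL) is the concentration giving 50% inhibition of lipid peroxide formation.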

The species named for assay [2] is Cavia porcellus. Briefly: Evaluated for inhibition of the formation and release of SRS-A in isolated guinea pig ileum. The class given is functional. An outline of the steps: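 Guinea pig (Hartley, male) lung slices from sensitized animals were preincubated with compound for 15 min, then challenged with albumin antigen. SRS-A formed and released was bioassayed by superfusion over isolated guinea pig ileum. IC50 (μM) came from a least-squares regression of percent inhibition against dose, with 95% confidence limits by Fieller's equation.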

For assay [3], the system named is superoxide radical (cell-free, no organism). Briefly: The concentration of compound required to inhibit generation of superoxide by 50 percent electrochemically.
[4] abbreviates: Rattus norvegicus, Liver, read-out: IC50.

In brackets after ≈: the same amount, converted by molar mass.

On to `CC1Oc2cc(C(C)(C)C)c(O)cc2S1` (stereo unspecified), for which the half-inhibitory concentration (IC50) is 0.1 µg/mL (≈ 0.446 µM) in assay [1] (setting [4]) and 11.2 µM in assay [2].

`CC(C)(C)c1cc(/C=C2\CCOC2=O)cc(C(C)(C)C)c1O` gave an IC50 in assay [2] of 147 µM.

Take `Cc1cc(C(C)(C)C)c(O)c(C(C)(C)C)c1` [BUTYLATED HYDROXYTOLUENE]: the Q1/2 in assay [3] was 0.45 mM.

For the compound `NC1=NN(c2cccc(C(F)(F)F)c2)CC1` [BW-755C], the midpoint of inhibition in assay [2], the IC50, lay at 136 µM.

In the case of `Cc1c(C)c2c(c(C)c1O)SC(C)O2` (stereo unspecified), the IC50 in assay [1] (setting [4]) was below 0.1 µg/mL; in assay [2], 2.1 µM. The same compound yielded a Q1/2 in assay [3] of 1.6 mM.

Consider `Cc1c(C)c2c(c(C)c1O)CCC(C)(CO)O2` (stereo unspecified), for which the IC50 in assay [1] (setting [4]) is 0.3 µg/mL (≈ 1.27 µM). The same compound came in with a Q1/2 in assay [3] of 2 mM.

Take `Cc1c(C)c2c(c(C)c1O)SCO2`: the IC50 in assay [1] (setting [4]) was below 0.1 µg/mL; in assay [2], 2.4 µM. Further, in assay [3], the Q1/2 was found to be 1.3 mM.

For the compound `Cc1c(C)c2c(c(C)c1O)SC(CCCO)O2` (stereo unspecified), the values for the IC50 in assay [1] (setting [4]) and in assay [2] were 0.1 µg/mL (≈ 0.393 µM) and 1.5 µM, respectively. Further, the Q1/2 in assay [3] came to 2.2 mM.

In the case of `CCCCCCCC1Oc2c(C)c(C)c(O)c(C)c2S1` (stereo unspecified), the results for the IC50 in assay [1] (setting [4]) and in assay [2] were below 0.1 µg/mL and above 33.9 µM, respectively. For the same compound, the Q1/2 in assay [3] turned out to be 1.4 mM.

`CCC1Oc2c(C)c(C)c(O)c(C)c2S1` (stereo unspecified): the results for the IC50 in assay [1] (setting [4]) and in assay [2] were below 0.1 µg/mL and 4.5 µM, respectively. Further, in assay [3], the Q1/2 is on record as 1.3 mM.

Consider `Cc1c(C)c2c(c(C)c1O)CCC(C)(C)O2` [APC-100], for which the IC50 in assay [1] (setting [4]) is below 0.1 µg/mL. The compound further returned a Q1/2 in assay [3] of 2.4 mM.

Turning to `CCCCCCC1Oc2c(C)c(C)c(O)c(C)c2S1` (stereo unspecified), the results for the IC50 in assay [1] (setting [4]) and in assay [2] were 0.1 µg/mL (≈ 0.357 µM) and above 35.6 µM, respectively. The compound further registered a Q1/2 in assay [3] of 1.6 mM.

As to VITAMIN E [listing 1 of 2 here], in assay [3], the Q1/2 came to 4.4 mM.

On to `CCCCCCCCCCCCCCCCCCCC1Oc2c(C)c(C)c(O)c(C)c2S1` (stereo unspecified), for which, in assay [1] (setting [4]), the IC50 was above 1 µg/mL. In addition, the Q1/2 in assay [3] worked out at 1.8 mM.

Regarding `Cc1c(C)c2c(c(C)c1O)CCC(C)(C(=O)O)O2` (stereo unspecified) [TROLOX], the IC50 in assay [1] (setting [4]) was above 1 µg/mL. The Q1/2 in assay [3] is recorded as 1.9 mM.

Regarding `CCCCC1Oc2c(C)c(C)c(O)c(C)c2S1` (stereo unspecified), the results for the IC50 in assay [1] (setting [4]) and in assay [2] were below 0.1 µg/mL and 11.9 µM, respectively. In assay [3], this compound displayed a Q1/2 of 1.6 mM.

On to `Cc1c(C)c2c(c(C)c1O)SC(CCC(N)=O)O2` (stereo unspecified), for which the IC50 was 0.3 µg/mL (≈ 1.12 µM) in assay [1] (setting [4]) and 3.1 µM in assay [2]. Further, the Q1/2 in assay [3] is 2.3 mM.

For `Oc1ccc2c(c1)SCO2`, the IC50 in assay [1] (setting [4]) was above 1 µg/mL; in assay [2], above 64.8 µM. In assay [3], this compound returned a Q1/2 of 6.2 mM.

`Cc1c(C)c2c(c(C)c1O)SC(CCC(=O)O)O2` (stereo unspecified): the IC50 in assay [1] (setting [4]) was above 1 µg/mL; in assay [2], above 37.2 µM. Moreover, in assay [3], the Q1/2 came out at 1.8 mM.

Regarding `Cc1c(C)c2c(c(C)c1O)SC(c1ccccc1)O2` (stereo unspecified), the IC50 in assay [1] (setting [4]) was below 0.1 µg/mL; in assay [2], 6.6 µM. In assay [3], this compound yielded a Q1/2 of 2.4 mM.

As for VITAMIN E [listing 2 of 2 here], the IC50 in assay [1] was above 1 µg/mL.

Take `CCCC1Oc2c(C)c(C)c(O)c(C)c2S1` (stereo unspecified): the IC50 was below 0.1 µg/mL in assay [1] (setting [4]) and 3.8 µM in assay [2]. In assay [3], this compound returned a Q1/2 of 1.4 mM.

(Values after ChEMBL document CHEMBL1124776, “Studies on hindered phenols and analogues. 2. 1,3-Benzoxathioles having SRS-A inhibiting activity” (J Med Chem, 1990).)
